KCNK9 inh: inhibitors of human KCNK9 two-pore domain potassium channel; Q9NPC2; B-score at 10 µM; 1.2% of 310,000 active; HEK293 KCNK9, FluxOR thallium flux fluorescence; hits give low values;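 active = ratio B-score over 3 SD below the library mean, with starting fluorescence within 5 SD of its mean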;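 note: negative B-score means less thallium flux so channel inhibition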
Cl transport mod: modulators of human KCC2 chloride dependent transport | B-score of Tl+ flux slope (higher = more flux/activation; lower = inhibition) at 10 µM | 2.2% of 190,000 active | Q9H2X9 | AID 1456 | KCC2 cells, thallium flux FluoZin-2 fluorescence;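 active = thallium flux slope and its plate-corrected score both differing from the plate sample mean at a set confidence after two filtering rounds, in either direction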;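 note: slope of fluorescence scaled to starting intensity during 10 to 20 s after thallium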
KCNK3 block: human KCNK3 channel inhibition, primary screen | O14649 | CHO-KCNK3 thallium flux, FluxOR fluorescence; hits give low values | B-score at 10 µM | 0.84% of 340,000 active | AID 602410;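 active = B-score under library mean minus 4 SD, starting fluorescence ratio at most library mean plus 5 SD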;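 note: more negative B-score means stronger inhibition of thallium flux through KCNK3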
hERG protect: compounds protecting human hERG from proarrhythmic drug block. Q12809. CHO-hERG, FluxOR thallium flux, dofetilide IC70 present. activation (rescue from dofetilide block), less the hit threshold, % at 10 µM. 0.51% of 310,000 active. AID 1511;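 active = activation above the mean of controls blocked by dofetilide plus 5 SD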;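 note: thallium influx through hERG after potassium depolarization seen as dye fluorescence rise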
KCNQ1 pot: potentiators or activators of human KCNQ1 potassium channel. P51787. CHO-K1 KCNQ1, thallium flux FluxOR fluorescence; hits give high values. B-score at 10 µM. 0.35% of 310,000 active;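 active = fluorescence ratio B-score, a plate-corrected score, at least three library SD, with initial intensity B-score within 5 SD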
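assay system = CHO-K1 cells stably expressing KCNQ1 | medium = assay buffer, equal DMSO in all wells | timing = 37 °C overnight plating, 90-min dark dye load, 20-min compound pretreatment | measured by = kinetic FluxOR thallium fluorescence, 10-s 1-Hz baseline, 110-s post-stimulus read | measure = fluorescence change relative to baseline, converted to B score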
KCNQ1 block: human KCNQ1 channel inhibition. P51787. CHO-K1 KCNQ1, FluxOR thallium flux fluorescence; hits give high values. B-score at 10 µM. 1.3% of 310,000 active;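 active = compounds whose thallium flux B-score, printed positive for inhibition, exceeds three library SD while starting fluorescence stays within three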;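 note: channel opened by potassium depolarization with thallium stimulus after 20 min compound exposure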
KCNK9 inh conf: human KCNK9 inhibitor confirmation; AID 492992; 43% of 4,900 active; HEK293 KCNK9 cells, FluxOR thallium flux fluorescence; shares compounds with KCNK9 inh; inhibition, % at 10 µM;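 active = thallium signal inhibited by more than 5 SD of the compound-free buffer control wells, on both duplicate plates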;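 note: 0% = assay buffer control wells without compound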
Kir2-1 spec: mouse Kir2.1 off-target activity of KCNK9 modulators; shares compounds with KCNK9 inh; Kir2.1 cells, FluxOR thallium flux fluorescence; inhibition, % at 10 µM; 4% of 4,900 active; AID 492993;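 active = thallium signal drop more than 5 SD beyond the mean of the no-compound control wells, seen in both duplicate plates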;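 note: signal is fluorescence rise after thallium addition divided by baseline fluorescence; plate controls were assay buffer only for no effect and full block by chlorpromazine control for full effect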
Target sequence (P35561 whole entry, looked up): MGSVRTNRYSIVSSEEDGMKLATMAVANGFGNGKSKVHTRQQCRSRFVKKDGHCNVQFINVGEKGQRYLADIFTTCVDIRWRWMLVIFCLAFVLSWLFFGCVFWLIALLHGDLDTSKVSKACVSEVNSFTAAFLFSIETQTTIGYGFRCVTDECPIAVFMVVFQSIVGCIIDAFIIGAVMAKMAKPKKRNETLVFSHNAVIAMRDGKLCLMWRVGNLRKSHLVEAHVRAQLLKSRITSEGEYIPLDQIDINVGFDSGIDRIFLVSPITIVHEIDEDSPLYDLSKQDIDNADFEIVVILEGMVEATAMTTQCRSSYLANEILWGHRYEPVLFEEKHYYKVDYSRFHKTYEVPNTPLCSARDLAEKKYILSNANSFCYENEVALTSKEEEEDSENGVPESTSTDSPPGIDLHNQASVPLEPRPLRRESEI
HEK293 Tl ctr: second counter-screen for KCNK9 modulators: effect in non-induced cells; shares compounds with KCNK9 inh; non-induced KCNK9-HEK293, FluxOR thallium flux; inhibition, % at 10 µM; 40% of 4,900 active; AID 492997;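 active = thallium signal drop beyond 5 SD of the untreated control mean, on both duplicate plates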;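 note: plate controls were buffer only IC0 wells for no effect and SID17386958 at its maximal inhibitory level for full effect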
An asterisk follows results filed as active; i = inactive; x = no result given. A selection: hits, their analogues and other compounds. The true share with any hit is near 4.1%.

SMILES	KCNK9 inh	Cl transport mod	KCNK3 block	hERG protect	KCNQ1 pot	KCNQ1 block	KCNK9 inh conf	Kir2-1 spec	HEK293 Tl ctr
O=C1C(Cc2ccccc2)Nc2ncnc(N3CCc4ccccc4C3)c2N1Cc1ccc(Cl)cc1 (centres undefined)	-10*	x	i	-11	i	i	46%*	i	36%*
COc1ccc(C(=O)C2CCCN(C(=O)CCc3scnc3C)C2)c(C)c1 (centres undefined)	i	-0.55	i	-10	i	i	i	i	i
N#Cc1c(F)cccc1NCCCn1ccnc1	i	x	i	-8	i	i	x	x	x
Cc1cc(NC(=O)COC(=O)c2cnccn2)ccc1Br	x	x	i	x	x	x	x	x	x
Cc1ccc(C)c(S(=O)(=O)NCCOC(=O)Nc2sc(=S)n(C)c2C)c1	i	x	i	-4	i	i	x	x	x
CN(C)C1=NC[C@H](Cc2ccccc2)N1CC1CCCCCC1	x	x	i	x	x	x	x	x	x
CN(C)C(CNc1ncnc2sc3c(c12)CCCC3)c1ccco1 (centres undefined)	i	-1.4	i	-5	i	i	i	i	i
Cc1nn(CC(=O)N2CCCC2)c(=O)c2cc3cc(F)ccc3n12	i	x	i	-6	i	i	x	x	x
Cc1cccc(NC(=O)NNC(=O)COc2ccc3ccccc3c2)c1	i	x	i	-4	i	i	x	x	x
COc1ccc(C(=O)Nc2cccc(NC(=O)c3cccs3)c2)cc1	i	x	i	-8	i	i	x	x	x
CC(C)OC(=O)c1c(NS(=O)(=O)c2ccccc2)sc2c1CCCC2	i	23*	i	18*	31*	i	i	i	i
CCOC(=O)C1CCN(C(=O)C2CCCN2S(=O)(=O)c2ccc(Cl)cc2)CC1 (centres undefined)	i	x	i	-4	i	i	x	x	x
Cc1ccc(SCCNC(=O)c2ccc([N+](=O)[O-])c(C)c2)cc1	i	x	i	-7	i	i	i	i	i
CCOC(=O)C1=CN(Cc2cccc(F)c2)S(=O)(=O)N(C)C1CCc1ccccc1 (centres undefined)	x	x	i	x	x	x	x	x	x
COc1ccccc1CNC(=O)c1cccc(S(=O)(=O)N(C)c2ccccc2)c1	x	x	i	x	x	x	x	x	x
O=[N+]([O-])c1cc(/C=N/OCc2c(Cl)cccc2Cl)ccc1N1CCOCC1	i	-0.005	i	-14	i	i	i	i	i
COc1ccc(N2CCN(C3CCCCC3NS(=O)(=O)c3ccc(Cl)cc3)CC2)cc1 (centres undefined)	i	x	i	-2	i	i	i	i	i
COc1cc2cc(Oc3ccc4ccc(=O)oc4c3)c(=O)oc2cc1OC(=O)/C=C/c1ccccc1	i	0.48	i	1	i	i	x	x	x
CC(=O)c1cc(Cl)ccc1OCc1cccc(S(=O)(=O)N2CCOCC2)c1	i	x	i	-22	i	i	x	x	x
CN(CCC#N)C(=O)COC(=O)c1ccc2c(c1)C(=O)N(C1CCCCC1)C2=O	i	x	i	-6	i	i	x	x	x
C(=NN=C1c2ccccc2-c2ccccc21)c1ccc2c(c1)OCO2	x	x	i	x	x	x	x	x	x
COC(=O)C/C=C/N(Cc1ccccc1OC)S(=O)(=O)CCl	x	x	i	x	x	x	x	x	x
Cc1ccc(-c2noc(CSc3nnc(CCc4ccccc4)n3-c3ccccc3)n2)cc1	-10*	-1.5	i	-10	i	i	i	i	36%*
Cc1cccc(/C=C2/C(=O)/C(=C/c3ccccc3C)C3CCC2N3C)c1 (centres undefined)	i	1.4	i	-8	i	i	i	i	i
CCc1ccc(NC(=O)CSc2nc3ccccc3nc2N2CCCCC2)cc1	i	x	i	-6	i	i	x	x	x
SMILES	KCNK9 inh	Cl transport mod	KCNK3 block	hERG protect	KCNQ1 pot	KCNQ1 block	KCNK9 inh conf	Kir2-1 spec	HEK293 Tl ctr
c1cnc(SCCOc2cccc3ccccc23)nc1	-9.9*	x	i	-3	i	i	48%*	i	38%*
Clc1ccc(SCCOCCN2CCc3ccccc3C2)cc1	i	0.72	i	-9	i	i	i	i	i
O=C(c1ccc(Br)s1)N1CCN(c2ccccn2)CC1	i	x	i	-6	i	i	x	x	x
O=C(Nc1ccncc1)c1c(F)c(F)c(F)c(F)c1F	-11*	x	i	1	i	i	36%*	i	28%*
CN(Cc1ccccc1F)c1nc(-c2cccnc2)nc2ccccc12	-8.2*	x	i	-16	i	i	31%*	i	28%*
CCOC(=O)C1(CCOc2ccccc2)CCN(Cc2cccn2-c2ncccn2)CC1	i	x	i	-20	i	i	i	i	i
CCOC(=O)NC(=O)CSc1nc(-c2ccc(C)c(C)c2)cn1-c1ccccc1	-8.2*	1.5	i	-10	i	i	42%*	i	36%*
Cc1ccc(Cl)cc1N1CCN(S(=O)(=O)c2ccc3[nH]c(=O)c(=O)[nH]c3c2)CC1	i	-0.075	i	-4	i	i	x	x	x
O=C(CSc1ccc(-c2cccnc2)nn1)Nc1ccc(F)c(F)c1	i	x	i	-6	i	i	x	x	x
CC(=O)N1N=C(c2ccc(Cl)cc2)OC1c1ccc(C(C)C)cc1 (centres undefined)	i	0.43	i	-6	i	6*	i	i	27%*
O=C(C1=C[C@H](c2ccc(C(F)(F)F)cc2)C[C@H](OCCCCO)O1)N1CCN(Cc2ccccc2)CC1	i	-0.056	i	-11	i	i	i	i	i
COc1cccc(COc2ccc3ccc(=O)oc3c2)c1	i	x	i	-7	i	i	x	x	x
Oc1[nH]c2ccccc2c1N=Nc1ccccn1	x	x	i	x	x	x	x	x	x
CN(CC(=O)NC(=O)NCc1ccccc1)Cc1ccc(Cl)cc1	i	-0.91	i	-4	i	i	i	i	i
O=C(c1cc(Br)ccc1Cl)N1CCN(c2ccccn2)CC1	i	x	i	-8	i	i	x	x	x
COC(=O)c1cc(C(=O)OCC(=O)N2CCCCC2)cc([N+](=O)[O-])c1	x	x	i	x	x	x	x	x	x
O=C(Cn1c(C(F)(F)F)nc2ccccc21)Nc1ccccc1N1CCOCC1	i	-0.35	i	-4	i	i	x	x	x
O=C(O)c1ccc(N2C(=O)CC(N3C(=O)/C(=C/c4ccc(Cl)cc4)SC3=S)C2=O)cc1 (centres undefined)	i	-0.98	i	-9	i	i	i	i	i
